This is a sample that favours compounds with a hit; in the whole collection about 4.5% have one here.
OX1R antag-1 – OX1R (human) antagonism; hit rate 1.8% among 330,000; OX1R-expressing cells, FRET antagonist read-out; inhibition, % at 6.6 µM; AID 485270; O43613; in the data active = inhibition mostly above about 38%, no sharp cut-off; inactive = mostly below about 40%;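 also: 0% = agonist challenge alone and 100% = reference antagonist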
GPR7 antagonist – human neuropeptides B/W receptor 1 antagonism; P48145; GPR7-expressing cells, fluorescence antagonist assay; inhibition, % at 4.4 µM; hit rate 1.1% among 290,000; in the data active = inhibition above about 16%, passing the limit was not always enough;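 also: cells stimulated with the agonist NPW; 0% = agonist with vehicle and 100% = vehicle without agonist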
TAAR1 ag – agonists of human TAAR1. AID 624467. hit rate 0.99% among 360,000. CHO RD-HGA16 TAAR1, Fluo-8 calcium fluorescence; vehicle wells 0%, saturating PEA agonist 100%. Q96RJ0. activation, % at 3 µM;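 active = activation above the mean activation of all test compounds in the run plus 3 SD, cut at about 38% in these data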
Target sequence (Q96RJ0 whole entry, looked up): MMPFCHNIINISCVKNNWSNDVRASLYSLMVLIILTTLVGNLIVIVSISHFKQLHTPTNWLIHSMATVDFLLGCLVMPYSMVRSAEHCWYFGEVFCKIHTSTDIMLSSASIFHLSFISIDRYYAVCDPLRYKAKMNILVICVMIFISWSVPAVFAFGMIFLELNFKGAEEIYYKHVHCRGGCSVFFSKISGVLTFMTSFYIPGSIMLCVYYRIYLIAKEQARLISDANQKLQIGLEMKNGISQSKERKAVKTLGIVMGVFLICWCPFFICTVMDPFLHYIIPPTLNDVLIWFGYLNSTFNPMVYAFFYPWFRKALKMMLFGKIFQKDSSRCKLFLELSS
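test system = CHO RD-HGA16 cells carrying human TAAR1 plus Gα16 | schedule = 17-24 h seeding, 75 min 37 °C dye, 30 min RT | compound dosing = 3 µM single concentration | control set = DMSO and PEA EC100 | replicates = n 1 | signal = Fluo-8 fluorescence, 5 s baseline then 140 s kinetic read | measure = percent activation vs PEA EC100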
CHO parental Ca – counter-screen for OX1R antagonists: effect in parental CHO cells | parental CHO-K1, ATP-induced calcium, Fluo-8 fluorescence | inhibition, % at 5.6 µM | hit rate 0.63% among 330,000;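 active = inhibition above that plate's mean sample inhibition plus 3 SD, cut at about 26% in these data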;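 also: 0% = ATP-challenged DMSO wells and 100% = DMSO wells without ATP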
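material = parental CHO cells | also added = ATP as calcium-mobilizing challenge | dosing = single point at 5.6 µM | detection = intracellular calcium via Fluo-8 no-wash fluorescent dye | read-out = % inhibition | benchmarks = low control ATP plus DMSO, high control DMSO only | repeats = one well per compound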
TAAR1 antagonist – human TAAR1 antagonism | Q96RJ0 | CHO RD-HGA16 TAAR1, Fluo-8 calcium fluorescence, antagonist | inhibition, % at 3 µM | hit rate 1.5% among 360,000 | AID 624466;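 active = inhibition above a per-plate cutoff, the mean inhibition of test compounds on that plate plus 3 SD, cut at about 49% in these data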;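 also: 0% = DMSO plus EC80 beta-PEA response and 100% = DMSO alone without agonist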
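Material: CHO RD-HGA16 cells bearing hTAAR1; compound dosing: one-point dosing, 3 µM nominal final; schedule: dye loading 75 min at 37 °C, then 30 min room temperature; measured by: calcium fluorescence with Fluo-8; control set: vehicle and agonist controls; replication: n of 1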
OX1R antag-2 – human HCRTR1 antagonism; O43613; CHO/OX1R cells, Fluo-8 calcium fluorescence, orexin A; inhibition, % at 5 µM; hit rate 0.43% among 330,000; AID 434989;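 active = inhibition above its plate's threshold, mean inhibition of all tested compounds on the plate plus 3 SD, cut at about 37% in these data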;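 also: 0% = orexin A challenge wells and 100% = SB-334867-A antagonist wells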
Starred values were filed as active, the others as inactive; x = no result given.

SMILES | OX1R antag-1 | GPR7 antagonist | TAAR1 ag | CHO parental Ca | TAAR1 antagonist | OX1R antag-2
COC(=O)C1=C(C)N(Cc2ccc(C(F)(F)F)cc2)C(=NCc2ccccc2)NC1c1cccc(C(F)(F)F)c1 (centres undefined) | x | x | 18 | x | 29 | x
CC(C)NC(=S)NC(=O)c1ccc(Cl)cc1Cl | 4 | 2 | 6 | -19 | -30 | -32
CC(=O)Nc1ccc(Nc2cc(N(C)C)c3nonc3c2[N+](=O)[O-])cc1 | x | 7 | 0 | x | -5 | x
COc1cc(-c2coc3c(C(=O)NCc4ccc(OC)c(OC)c4)cccc23)ccc1O | x | x | 12 | x | 66* | x
O=C(NCCc1ccccc1F)c1cccc2cccnc12 | 24 | 3 | 66* | -24 | 17 | -43
CC(C)N(Cc1nc(-c2ccccc2)no1)S(=O)(=O)c1ccccc1 | 32 | -11 | -1 | 60* | 10 | -8
O=C1NC(=O)/C(=C\c2ccc(Br)o2)S1 | 38* | -3 | 5 | -5 | -10 | -21
COc1ccc(OC)c(-c2nn(-c3ccccc3)cc2C(=O)N2CCc3ccccc3C2)c1 | 13 | x | 1 | -29 | 22 | 4
COCCN(CCOC)C(=O)COC(=O)c1cc([N+](=O)[O-])ccc1Cl | 48* | -12 | 1 | -11 | -27 | -4
CCN1CNC(=S)N(CCc2ccccc2)C1 | 32 | 1 | 2 | 5 | 8 | -3
Cc1cc(N=O)no1 | x | x | 0 | x | -6 | x
CCOC(=O)C1=CCN(S(=O)(=O)c2ccccc2F)C1c1cccc(C)c1 (centres undefined) | x | x | -1 | x | 1 | x
CCOC(=O)CC(NC(=O)c1cccc2c1C(=O)N(Cc1cccnc1)C2)c1ccc(OC(C)C)cc1 (centres undefined) | 48* | -11 | 8 | -3 | 39 | -16
O=S1(=O)N[C@@H](c2ccccc2)COc2cc(Br)ccc21 | x | x | -1 | x | 9 | x
O=C(O)c1nc(-c2ccccc2)c(C(=O)NC2CC2)[nH]1 | x | x | 2 | x | 4 | x
Cc1nnc2n1N=CC=C(c1ccccc1)S2 | 54* | 16 | 8 | -9 | 5 | -4
C=CCn1c(SCC(N)=O)nnc1-c1cccc(Br)c1 | 10 | -6 | 0 | -15 | -3 | -5
COc1ccc(-c2nc(C)ncc2-c2csc(C)n2)c(O)c1 | 18 | -3 | 1 | -5 | 7 | -8
COc1ccc(NS(=O)(=O)c2ccc(NC(=O)c3ccc(CN4CCOCC4)cc3)cc2)cc1 | 19 | 24* | 18 | 6 | 36 | 11
COc1cccc(-n2nnnc2S(C)(=O)=O)c1 | 10 | 28* | x | 19 | x | -1
CN1CCN(C(=O)c2ccc(-c3cnc4cccnn34)cc2)CC1 | x | x | 2 | x | -15 | x
COc1ccc(-c2cc(C(=O)Nc3c(F)cc(F)cc3Br)no2)cc1 | 2 | -16 | 7 | 2 | -17 | -17
COc1ccccc1Cc1c(-c2ccc(F)cc2)nc2c3ccccc3ccn12 | x | x | -1 | x | -2 | x
Oc1ccc(C23CCCC2C2(CCCC2)c2ccc(O)cc2O3)c(O)c1 (centres undefined) | 8 | x | 71* | 75* | 99* | 110*
CCc1cc(=O)oc2cc(OCC(=O)N3CCC(C(=O)O)CC3)ccc12 | 6 | -11 | 1 | -11 | -11 | 11
O=S1(=O)N[C@H](Cc2ccccc2)COc2cccc(NCCO)c21 | x | x | 0 | x | 11 | x
COc1ccccc1NC(=O)CCCCCN1C(=O)c2cccc([N+](=O)[O-])c2C1=O | 29 | -21 | 3 | -12 | -15 | -11
C=CCn1c(-c2csc(-c3ccc(OC)c(OC)c3)n2)n[nH]c1=S | 32 | -7 | 0 | 72* | -16 | -9
CCOCCCNC(=O)/C=C1\Sc2ccccc2N(Cc2ccccc2F)C1=O | 44* | 19* | 7 | -12 | 13 | -10
OCCSc1nc(-c2ccccc2)nc2ccc(F)cc12 | 47* | -7 | 3 | -17 | -12 | -15

Source: PubChem (The Scripps Research Institute Molecular Screening Center)
